# Reference: ChEMBL document CHEMBL4513216, “Probing the Open Global Health Chemical Diversity Library for Multistage-Active Starting Points for Next-Generation Antimalarials” (ACS Infect Dis, 2020)
# Assay: Toxicity liver stage against HepG2, at 10uM
# Format: cell-based
# Parameters: test concentration 10 uM, cell line HepG2-A16-CD81EGFP
# Conditions: human, HepG2-A16-CD81EGFP cells; read-out: INHIBITION
# How it was run: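 Uninfected HepG2-A16-CD81EGFP cells, 3 × 10^3 per well, 1536-well, plated on prespotted compound at 10 μM final, parasite-free screening media added to match infected plates; puromycin 10 μM positive, DMSO 0.5% negative; run in parallel with 48 h PbLuc assay at 37 °C, 5% CO2; viability by CellTiter-Glo luminescence, normalized to controls.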
row,SMILES,cytotoxicity at 10 µM
1,COc1ccc(Cl)c(-c2noc3ncn(CCC(=O)O)c(=O)c23)c1,7.25%
2,Cc1nnc(SCc2cc(=O)n3c4c(sc3n2)CCCC4)[nH]1,-9.67%
3,CCS(=O)(=O)Nc1ccc2c(c1)OCC(C)(C)C(=O)N2C,-17.2%
4,COCCNC(=O)Cn1cc(OCc2ccc(F)cc2)c(=O)cc1C,-3.04%
5,CNC(=O)CS(=O)(=O)C1CCN(S(=O)(=O)c2ccccc2Cl)CC1,11.7%
6,CCCc1ccc(N2CCN(Cc3nc4ccccc4n3C)CC2)cc1,7.06%
7,O=C(c1ccno1)N1CCC2(CC1)C(=O)N(CC1CC1)c1ccccc12,7.85%
8,CCCN(C(=O)CCS(=O)(=O)Cc1ccccc1)c1cccc(C)c1,-2.67%
9,CCc1ccc(NC(=O)c2n[nH]c(-n3cnnc3)n2)cc1,4.68%
10,CCN1CCCC(O)(CNCc2ccccn2)C1 (configuration not stated),-5.69%
11,c1ccc(-c2nn3c(CN4CCOCC4)nnc3s2)nc1,9.9%
12,COc1ccc(NC(=O)c2cnc(C3CCN(C(C)=O)C3)nc2C)cc1 (configuration not stated),-2.6%
13,CC(=O)N1CCC1c1nc(-c2ccc(C)s2)no1 (configuration not stated),-1.78%
14,Cn1cc(CN2CCCCC2c2ccc(-c3cnn(C)c3)nc2)cn1 (configuration not stated),9.25%
15,CN(C)C(=O)C1CN(c2ncccn2)CCN1C (configuration not stated),-0.419%
16,Cc1nccc(N2CCN(C3CCOCC3)CC(C(=O)N(C)C)C2)n1 (configuration not stated),2.12%
17,Cc1ncc(CN2CCC(c3nc(O)cc(-c4ccsc4)n3)CC2)cn1,-11.8%
18,O=C(CC1CCN(CCc2ccccc2)CC1)NC1CCOCC1,3.31%
19,CCCC(=O)N1CCCC(c2cc3cccnc3c(O)n2)C1 (configuration not stated),7.53%
20,O=C(CCN1CCc2ccccc21)N1CC(C(=O)N2CCOCC2)C1,-26.7%
21,O=C(Cc1ccsc1)N1CCC(c2noc(-c3cccnc3)n2)CC1,-18.2%
22,O=C(c1ccc(O)nc1)N1Cc2ccccc2OC2(CCOCC2)C1,-44.2%
23,CNC(=O)C1CN(Cc2c[nH]cn2)CCN(C2CCOCC2)C1 (configuration not stated),-17%

row,SMILES,cytotoxicity at 10 µM
1,Cc1ncsc1CN1CCN(C2CCOCC2)CC(C(N)=O)C1 (configuration not stated),14.4%
2,COc1ccccc1CN1CCc2c(nc(-c3ccccn3)[nH]c2=O)C1,-19.7%
3,CC(=O)N1CCCC1c1ccc(-c2c(C)noc2C)cn1 (configuration not stated),2.88%
4,CC(=O)N1CCC2(CC1)CC(NS(C)(=O)=O)c1ccccc1O2 (configuration not stated),5.53%
5,CC(=O)Nc1ccc(SCC(O)COCc2ccc3c(c2)OCO3)cc1 (configuration not stated),3.56%
6,Cc1ccc(N2CCCN(C(=O)C(C)OCC3CC3)CC2)nn1 (configuration not stated),0.0479%
7,O=C(CC1OCCc2ccccc21)NCCn1cccc1 (configuration not stated),1.71%
8,COCc1nnc(-c2cccc(C(=O)N(C)CC(C)(C)C)c2)o1,-11.1%
9,Cc1ocnc1CNC(=O)Nc1ccc(N2CCOC(C)C2)cc1 (configuration not stated),-2.8%
10,O=C(NCc1nncn1C1CC1)c1cccnc1Oc1ccccc1,1.57%
11,O=C(NCc1nncn1C1CC1)c1ccccc1OCC1CC1,3.36%
12,COc1c(C2CCCN2CCOc2ccccc2C#N)c(C)nn1C (configuration not stated),2.59%
13,COc1cc(C2(C(=O)NC3CCN(CC4CC4)CC3)CC2)ccc1C,-11.2%
14,CCS(=O)(=O)c1ccc(N2CCC(NC(=O)NC(C)CO)CC2)cc1 (configuration not stated),13.9%
15,CS(=O)(=O)Cc1ccc(C(=O)N2CCCC(n3cncn3)C2)o1 (configuration not stated),-9%
16,CC1CN(C)c2ccccc2CN1C(=O)c1ccoc1 (configuration not stated),-2.84%
17,COCCCN(Cc1ccncc1)C(=O)CSc1ccc(F)cc1,0.807%
18,O=S(=O)(Cc1c(F)cccc1Cl)Cc1nnnn1C1CC1,-5.19%
19,CCC(=O)N1CCC(NC2CCSCC2)C1 (configuration not stated),2.85%
20,Cc1occc1CNC(=O)Nc1ccc2nc(N3CCOCC3)oc2c1,9.5%
21,CNC(=O)C(C)(C)CNC(=O)Nc1cc(C)ccn1,11.7%
22,O=C(O)c1c(Cl)ncn1-c1cccc2ccccc12,1.76%
23,CC1(C)CN=C(N2CCN(CC3CCCO3)CC2)S1 (configuration not stated),-8.41%

row,SMILES,cytotoxicity at 10 µM
1,CC(=O)NCCCC(=O)NC1(c2ccc(Cl)c(Cl)c2)CC1,-7.79%
2,Cc1nonc1NC(=O)c1ccc(F)c(COCC2CC2)c1,18.6%
3,CC(=O)N1CCCc2cc(NC(=O)NCCc3cnn(C)c3)ccc21,-5.42%
4,Cc1cc(=O)c(C(=O)N(C)Cc2ccc(Cl)c(F)c2)c[nH]1,9.39%
5,CCc1nc(C2CCCN2C(=O)CCCOc2cccc(F)c2)no1 (configuration not stated),11.1%
6,Cc1noc([C@H]2C[C@@H]3CCN(C(=O)c4cccn4C)C[C@H]3O2)n1,-103%
7,CC(=O)N1CCOC2(CCN(C(=O)c3cnoc3C)CC2)C1,-0.0788%
8,CN(Cc1nc(-c2ccccc2)no1)Cc1cnc(N2CCOCC2)s1,-1.48%
9,Cc1ccccc1N1CCN(C(=O)c2cnc(N(C)C)nc2C)C(C)C1 (configuration not stated),15.3%
10,N[C@H]1CN(C(=O)c2ccc(Cl)cc2F)C[C@@H]1C1CC1,-44.3%
11,CN(C)[C@H]1CCN(c2ccnc(C(=O)NCc3ccco3)c2)C1,4.12%
12,c1cnn(CCC2CCCCN2Cc2cnc(C3CCCCC3)nc2)c1 (configuration not stated),0.106%
13,CC(C)(O)CCc1cccc(C(=O)NCC2COCCO2)c1 (configuration not stated),-6.38%
14,FC(F)(F)C1CN(Cc2cnc3c(-c4ccccc4)cnn3c2)CCO1 (configuration not stated),-2.34%
15,Cc1cc(C)n(Cc2cc(C(=O)N[C@H]3CCCCNC3=O)n[nH]2)n1,5.97%
16,CCCS(=O)(=O)N1CCC2(CCC(=O)N(CCc3ccccc3)C2)CC1,6.84%
17,CC(C(=O)N(C)Cc1noc(C2CCC2)n1)N1CCc2ccccc2C1 (configuration not stated),-79.1%
18,CCC(CO)N(Cc1cccc(-n2cccn2)c1)Cc1ccccn1 (configuration not stated),6.95%
19,COc1cccc(OC)c1OCCN1C(=O)CCNC1=O,-7.89%
20,CC(C)c1nccn1Cc1cc(C(=O)NCC(C)n2ccnc2)n[nH]1 (configuration not stated),-0.419%
21,N#Cc1ccc(Oc2cc(F)c(CN3CCCC3)c(F)c2)nc1,-8.74%
22,CNc1ncccc1C(=O)N1CCN(C)C2(CCN(C)CC2)C1,7.16%
23,CNC(=O)[C@@H]1C[C@@H](NC(=O)c2cn(C)nc2C)CN1Cc1sccc1C,-5.58%

row,SMILES,cytotoxicity at 10 µM
1,CCSCCn1c(=O)n(Cc2ccc(F)cc2)c2ncc(C(=O)O)cc21,-2.54%
2,CC(C)c1nc(-c2ccc(=O)[nH]n2)n(-c2ccc3c(c2)OCO3)n1,6.46%
3,COc1cccc(-c2cc(NCCN(C)C)nc3[nH]ccc23)n1,-3.97%
4,Cc1cc(C)n(CCCN(C)C(=O)CN2CC3(CCNCC3)OC2=O)n1,5.25%
5,O=S(=O)(Cc1ccccc1CN1CCOCC(O)C1)c1ccccc1 (configuration not stated),-22.8%
6,Cc1nc(O)cc(CCNc2nc(N(C)C)nc(C)c2C)n1,-3.03%
7,COc1ccc(F)c(CN2CCCC(c3cc(O)nc(C)n3)C2)c1 (configuration not stated),7.3%
8,CCc1nc(CNc2ccc(-c3nc(C4CC4)no3)cn2)no1,-6.14%
9,CN(C)C(=O)c1ccc(N2CCC3(CCC(=O)N(CCO)C3)CC2)nc1,3.8%
10,CC(C)C(=O)N1CCC(c2nc3c([nH]2)CCCNC3=O)CC1,1.74%
11,CCCC1(CO)CCCN(c2ncnc3c2c(C)nn3C)C1 (configuration not stated),2.72%
12,Cc1cccc(-c2nccn2C2CC(=O)N(C(C)C)C2)n1 (configuration not stated),5.62%
13,OC1(CNCc2noc(Cc3ccccc3)n2)CCCNC1 (configuration not stated),5.19%
14,CCc1cc(N(C)Cc2ncc[nH]2)nc(N2CCOCC2)n1,-1.61%
15,N#Cc1ccc(CN2CCCC2Cn2cccn2)c(F)c1 (configuration not stated),-9.2%
16,CC(C)N(Cc1ccccn1)Cc1nc2c(cnn2C)c(=O)[nH]1,-6.42%
17,Cc1nc(C)c(CC(=O)Nc2nnc(C(C)C)s2)c(=O)[nH]1,-7.16%
18,Cc1ccc(O)c(CNCC2CCCN2c2cccnn2)n1 (configuration not stated),-7.92%
19,O=C(CCN1C(=O)CCC1=O)NCC1(c2c(F)cccc2F)CCCC1,-9.47%
20,Cc1cccnc1NC(=O)c1ccc(-n2ncc(C#N)c2N)cc1,-9.35%
21,Cc1cc(CNC(=O)CN2CCCC(Cn3cncn3)C2)ccc1F (configuration not stated),-9.92%
22,Cc1noc(C)c1C(=O)NCc1ccc(N2CCCCCC2)nc1,2.76%
23,CCc1[nH]ncc1C(=O)N1CCOC(c2nc(C)n[nH]2)C1 (configuration not stated),-8.69%

row,SMILES,cytotoxicity at 10 µM
1,O=C(CCc1ccccc1Br)NS(=O)(=O)c1ccc2c(c1)OCCO2,-10.7%
2,Cc1cc(C)n(C2CN(CCC(=O)NC3CCCCC3)C2)n1,1.04%
3,CN1CCN(C2CCN(CCOc3ccc(F)cc3)CC2)C1=O,-7.8%
4,CC(C)OCCN1CCC(N2CCN(C)C2=O)CC1,-11.4%
5,COCCN1CCC(NCc2cccc(F)c2)C1 (configuration not stated),-8.85%
6,Cc1nc(CN2CCCC(N(C)CCc3ccncc3)C2)no1 (configuration not stated),-6.93%
7,COc1c(CNCc2cnn(C)c2)c(C(C)C)nn1C,-7.39%
8,Cc1noc(C)c1C(=O)N1CCCC1c1c(C)nn(C)c1Cl (configuration not stated),-12.6%
9,Cc1ncc2c(n1)CN(Cc1noc(C3CC3)n1)CC2,-13.4%
10,COc1cccc(COCC(=O)N2CCCC(c3cc(C)[nH]n3)C2)c1 (configuration not stated),-6.81%
11,O=C(NCc1ccc(Cl)cc1)N1CCN(CC(O)C2CC2)CC1 (configuration not stated),8.66%
12,CNCC1CCC(c2cc(CN(C)C(=O)c3cnccn3)n(C)n2)CC1 (configuration not stated),-5.1%
13,COc1ccc(CN(Cc2c[nH]cn2)CC2CCCO2)c(OC)c1 (configuration not stated),-26%
14,c1ccc(CN2Cc3[nH]nc(COc4cccnc4)c3C2)nc1,-109%
15,O=C(c1cccnc1)N1CCc2ncnc(C3CCOC3)c2CC1 (configuration not stated),4.22%
16,CC(C)c1nc(C2CCCNC2)no1 (configuration not stated),0.684%
17,Cc1noc(C)c1CN1CCc2ncnc(-c3cccnc3)c2CC1,-97.9%
18,Cn1ccnc1C(=O)N1CCC2(CCN2Cc2ccc(F)cc2)C1 (configuration not stated),-97%
19,O=c1occ(CN2CCCCCC2)c(O)c1CN1CCCCCC1,-8.1%
20,NC1CCC(n2cc(C(=O)NC3CCc4ccccc4C3)nn2)CC1 (configuration not stated),-4.42%
